Assay results reported in article PMC3106293 (Xenobiotica; the fate of foreign compounds in biological …, 2009).
Like-named read-outs stand apart in the source and are kept apart here.

Key:
hSULT1A3 [1] = molecular target: T1, hSULT1A3 (Homo sapiens, UniProt P0DMM9); experiment: Sulfation of flavonoids by recombinant hSULT1A3
[2] = tested on: sulfotransferases (SULTs) in human intestine cytosol; experiment: Sulfation of flavonoids by human intestine cytosol; assay type: in vitro ADME; details: for Km at 30 min: male, human, human intestine cytosol, pH 6.2
Summary of the method: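 Cytosol (50 μg) from a person was incubated in 50 mM sodium phosphate pH 6.2 with 5 mM pNPS, 20 μM PAPS and test compound at 1 μM up to 1000 μM (upper limit varying by compound). After 30 min at 37°C, the reaction was stopped with 0.25 M Tris pH 8.7 and read at 401 nm. Product formation was linear with time. Km came from a Michaelis–Menten fit; means ± SD of three determinations.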

hSULT1A1 [3] = molecular target: T2, hSULT1A1 (Homo sapiens, UniProt P50225); experiment: Sulfation of flavonoids by recombinant hSULT1A1; assay type: in vitro ADME
T2 sequence (P50225 whole entry): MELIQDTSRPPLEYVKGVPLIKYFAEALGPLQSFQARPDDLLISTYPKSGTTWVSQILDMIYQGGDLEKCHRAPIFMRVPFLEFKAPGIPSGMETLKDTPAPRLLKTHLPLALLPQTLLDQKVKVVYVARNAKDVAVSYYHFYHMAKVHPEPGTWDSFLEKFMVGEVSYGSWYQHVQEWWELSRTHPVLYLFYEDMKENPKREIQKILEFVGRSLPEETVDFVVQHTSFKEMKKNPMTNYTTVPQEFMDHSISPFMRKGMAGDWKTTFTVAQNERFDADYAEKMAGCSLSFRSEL

hSULT2A1 = molecular target: T3, hSULT2A1 (Homo sapiens, UniProt Q06520); experiment: Inhibition of DHEA sulfation by recombinant hSULT2A1; assay type: biochemical; details: for Inhibition of hSULT2A1-catalysed DHEA sulfation (in words): substrate 2 μM DHEA, concentration range 1–1000 μM
T3 sequence (Q06520 1-285): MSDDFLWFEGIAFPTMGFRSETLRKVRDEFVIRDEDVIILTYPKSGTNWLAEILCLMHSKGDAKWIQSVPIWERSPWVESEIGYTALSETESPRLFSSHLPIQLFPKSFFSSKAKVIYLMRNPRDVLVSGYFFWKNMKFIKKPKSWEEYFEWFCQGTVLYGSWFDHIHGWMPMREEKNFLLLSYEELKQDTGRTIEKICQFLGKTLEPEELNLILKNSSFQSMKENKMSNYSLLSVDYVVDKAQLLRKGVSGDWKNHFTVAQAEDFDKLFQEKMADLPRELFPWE
Summary of the method: (§1)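 Test compound was added in DMSO (1% v/v final). Labelled substrates: [14C]2-naphthol 0.1 mM for hSULT1A1, [3H]DHEA 2 μM for hSULT2A1, [3H]oestradiol 0.15 μM for hSULT1E1. Incubated 30 min at 37°C, stopped with Tris pH 8.7, chloroform-extracted twice, aqueous phase scintillation-counted. IC50 from Hill-slope fit; three determinations.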

hSULT1E1 = molecular target: T4, hSULT1E1 (Homo sapiens, UniProt P49888); experiment: Inhibition of oestradiol sulfation by recombinant hSULT1E1; assay type: biochemical; details: for Inhibition of hSULT1E1-catalysed oestradiol sulfation (in words): substrate 0.15 μM oestradiol, concentration range 1–1000 μM
T4 sequence (P49888 1-294): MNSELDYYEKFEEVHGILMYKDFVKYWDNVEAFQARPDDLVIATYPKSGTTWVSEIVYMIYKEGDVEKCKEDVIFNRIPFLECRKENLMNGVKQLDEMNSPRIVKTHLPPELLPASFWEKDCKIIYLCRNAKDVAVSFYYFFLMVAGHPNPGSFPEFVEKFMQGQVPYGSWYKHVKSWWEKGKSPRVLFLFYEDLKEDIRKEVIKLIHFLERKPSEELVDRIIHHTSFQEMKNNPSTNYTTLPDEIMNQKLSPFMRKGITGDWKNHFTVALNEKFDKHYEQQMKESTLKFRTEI
Summary of the method: as §1

[4] = tested on: human intestine cytosolic SULTs; experiment: Inhibition of oestradiol sulfation by human intestine cytosol; assay type: biochemical; details: read-out: IC50, Oestradiol sulfation, Cytosol, substrate 0.15 μM oestradiol
Summary of the method: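 [3H]oestradiol (0.15 μM final) sulfation by 100 μg intestine cytosol from a person. Buffer 50 mM Tris (pH 6.2) with 20 μM PAPS. Test compound in DMSO (1% v/v final), 0.01–1000 μM. Reaction 30 min at 37°C, quenched with 0.25 M Tris (pH 8.7), chloroform-extracted twice, aqueous phase counted by scintillation. IC50 from a Hill-slope fit; mean ± SD of three determinations.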

[5] = tested on: human intestine cytosol (SULT1A1 and SULT1A3); experiment: Inhibition of 2-naphthol sulfation by human intestine cytosol; assay type: biochemical; details: read-out: IC50, 2-Naphthol sulfation, Cytosol, substrate 100 μM 2-naphthol
Summary of the method: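 Radioactive assay in 50 mM Tris (pH 6.2) with 20 μM PAPS and [14C]2-naphthol (0.1 mM final). Enzyme source: 100 μg intestine cytosol from a person. Test compound in DMSO (1% v/v final), 0.01–1000 μM. Incubated 30 min at 37°C, stopped with 0.25 M Tris (pH 8.7), extracted twice with chloroform, aqueous phase scintillation-counted. IC50 fitted with a Hill-slope equation; mean ± SD of three determinations.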

hSULT1A3 [6] = molecular target: T1, hSULT1A3; experiment: Inhibition of dopamine sulfation by recombinant hSULT1A3; assay type: biochemical
hSULT1A1 [7] = molecular target: T2, hSULT1A1; experiment: Inhibition of 2-naphthol sulfation by recombinant hSULT1A1; assay type: biochemical
Summary of the method: as §1

hSULT1A1 [8] = molecular target: T2, hSULT1A1; experiment: Inhibition of oestradiol sulfation by recombinant hSULT1A1; assay type: biochemical
[9] = flavonoid as substrate, substrate inhibition equation (2)
[10] = flavonoid as substrate, substrate inhibition equation (2), listed as hesperetin
[11] = flavonoid as substrate, Michaelis–Menten equation (1), 1–1000 μM catechin, 1–1000 μM epicatechin, 1–128 μM hesperetin, 1–32 μM eriodictyol
[12] = flavonoid as substrate, substrate inhibition equation (2), listed as catechin
[13] = substrate inhibition constant of flavonoid sulfation, equation (2)

T1 sequence (P0DMM9 whole entry): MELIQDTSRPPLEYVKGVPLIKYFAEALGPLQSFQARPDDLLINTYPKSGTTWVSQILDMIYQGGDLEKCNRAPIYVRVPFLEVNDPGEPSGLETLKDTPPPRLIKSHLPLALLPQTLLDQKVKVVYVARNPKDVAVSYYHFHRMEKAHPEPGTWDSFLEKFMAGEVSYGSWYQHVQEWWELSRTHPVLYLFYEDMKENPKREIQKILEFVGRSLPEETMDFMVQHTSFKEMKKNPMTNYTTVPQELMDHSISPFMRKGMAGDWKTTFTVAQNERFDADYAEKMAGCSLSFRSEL

COc1ccc([C@@H]2CC(=O)c3c(O)cc(O)cc3O2)cc1O [Hesperetin]
Ki (hSULT1A3 [1]): 4.2 ± 0.06 µM | Vmax (hSULT1A3 [1]; [9]): 303 ± 5.8 nmol/mg/min | Vmax (hSULT1A3 [1]; [10]): 303 nmol/mg/min | Vmax [2, 11]: 8.9 ± 0.3 nmol/mg/min | Km at 30 min [2]: 66 ± 3.3 µM | Ki (hSULT1A1 [3]): 3.7 ± 0.11 µM | Vmax (hSULT1A1 [3]; [10]): 92.7 nmol/mg/min | IC50 (hSULT2A1): 152 ± 14.9 µM | IC50 (hSULT1E1): 90.4 ± 11.5 µM | IC50 [4]: 3.6 ± 0.4 µM | IC50 [5]: 32.2 ± 3.6 µM | IC50 (hSULT1A3 [6]): 20.8 ± 8.1 µM | IC50 (hSULT1A1 [7]): 23.4 ± 5.75 µM

Oc1cc(O)c2c(c1)OC(c1ccc(O)c(O)c1)C(O)C2 (single isomer, unassigned; (+)) [Catechin, (+)catechin]
IC50 (hSULT1A1 [8]; read-out: IC50, Oestradiol sulfation, hSULT1A1, substrate 0.15 μM oestradiol): 2.6 ± 0.4 µM | Km (hSULT1A3 [1]; [9]): 236 ± 5.6 µM | Vmax (hSULT1A3 [1]; [9]): 342 ± 8.2 nmol/mg/min | Vmax (hSULT1A3 [1]; [12]): 342 nmol/mg/min | Ki (hSULT1A3 [1]; [13]): 8 ± 0.29 µM | Km [2, 11]: 104 ± 7.3 µM | Vmax [2, 11]: 6.7 ± 0.02 nmol/mg/min | Km (hSULT1A1 [3]; [9]): 165 ± 8.1 µM | Vmax (hSULT1A1 [3]; [9]): 187 ± 9.9 nmol/mg/min | Vmax (hSULT1A1 [3]; [12]): 187 nmol/mg/min | Ki (hSULT1A1 [3]; [13]): 6.37 ± 0.22 µM | Inhibition of hSULT2A1-catalysed DHEA sulfation (in words) (hSULT2A1; listed as (+)Catechin): did not significantly inhibit | Inhibition of hSULT2A1-catalysed DHEA sulfation (in words) (hSULT2A1; listed as catechin): not inhibited | Inhibition of hSULT1E1-catalysed oestradiol sulfation (in words) (hSULT1E1; listed as (+)catechin): did not significantly inhibit | Inhibition of hSULT1E1-catalysed oestradiol sulfation (in words) (hSULT1E1; listed as catechin): not inhibited | IC50 [4]: 10.1 ± 1.7 µM | IC50 [5]: 67.1 ± 6.3 µM | IC50 (hSULT1A3 [6]; read-out: IC50, Dopamine sulfation by hSULT1A3, substrate 50 μM dopamine): 82.5 ± 31.5 µM | IC50 (hSULT1A1 [7]; read-out: IC50, 2-Naphthol sulfation, hSULT1A1, substrate 100 μM 2-naphthol): 8.4 ± 3.3 µM

Oc1cc(O)c2c(c1)O[C@H](c1ccc(O)c(O)c1)[C@H](O)C2 [Epicatechin, (−)epicatechin]
IC50 (hSULT1A1 [8]): 6.1 ± 1 µM | Ki (hSULT1A3 [1]): 9.5 ± 0.21 µM | Vmax (hSULT1A3 [1]; [9]): 442 nmol/mg/min | Vmax [2, 11]: 4.2 ± 0.2 nmol/mg/min | Km at 30 min [2]: 149 ± 9.2 µM | Ki (hSULT1A1 [3]): 8.7 ± 3.07 µM | Vmax (hSULT1A1 [3]; [9]): 188 nmol/mg/min | Inhibition of hSULT2A1-catalysed DHEA sulfation (in words) (hSULT2A1; listed as (−)epicatechin): did not significantly inhibit | Inhibition of hSULT2A1-catalysed DHEA sulfation (in words) (hSULT2A1; listed as epicatechin): not inhibited | Inhibition of hSULT1E1-catalysed oestradiol sulfation (in words) (hSULT1E1; listed as (−)epicatechin): did not significantly inhibit | Inhibition of hSULT1E1-catalysed oestradiol sulfation (in words) (hSULT1E1; listed as epicatechin): not inhibited | IC50 [4]: 22.7 ± 5.6 µM | IC50 [5]: 157 ± 37.6 µM | IC50 (hSULT1A3 [6]): 117 ± 12.9 µM | IC50 (hSULT1A1 [7]): 42.5 ± 8.5 µM

O=C1C[C@@H](c2ccc(O)c(O)c2)Oc2cc(O)cc(O)c21 [Eriodictyol, eriodictyol]
Ki (hSULT1A3 [1]): 4.6 ± 0.02 µM | Vmax (hSULT1A3 [1]; [9]): 269 nmol/mg/min | Vmax [2, 11]: 19.4 ± 2.4 nmol/mg/min | Km at 30 min [2]: 220 ± 28 µM | Ki (hSULT1A1 [3]): 6.1 ± 0.14 µM | Vmax (hSULT1A1 [3]; [9]): 98.6 nmol/mg/min | IC50 (hSULT2A1): 139 ± 8.8 µM | IC50 (hSULT1E1): 677 ± 120 µM | IC50 [4]: 11.8 ± 2 µM | IC50 [5]: 28.9 ± 4.1 µM | IC50 (hSULT1A3 [6]): 14.7 ± 8.9 µM | IC50 (hSULT1A1 [7]): 15.2 ± 0.9 µM
